In ChEMBL document CHEMBL1149503, “Growth inhibition of human cancer cells in vitro by T-type calcium channel blockers” (Bioorg Med Chem Lett, 2006):
Calls of active or inactive are those of the source. No cut-off for these calls is given here.

Legend:
HEK293 = assay: Cytotoxicity against HEK293 cells at 100 uM; format: functional, cell-based; conditions: Homo sapiens
[1] = system: T-type calcium channel Cav3.1 (α1G); assay: Inhibition of T-type calcium channel Cav3.1; conditions: Homo sapiens
[2] = target: Voltage-dependent N-type calcium channel subunit alpha-1B (Homo sapiens) (UniProt Q00975); assay: Inhibition of N type calcium channel subunit Alpha-1B at 10 uM in HEK293 cells; format: cell-based
SK-OV-3 = assay: Inhibition of human SKOV3 cell growth by SRB assay; format: functional
Outline: (§1)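 Cells grown in RPMI 1640 with 10% heat-inactivated FBS, 37 °C, 5% CO2. Seeded, exposed to various sample concentrations in triplicate for 72 h, then formalin-fixed 30 min at room temperature. Stained with 0.4% SRB 30 min, washed with 1% acetic acid, bound dye dissolved in 10 mM unbuffered Tris base, OD read at 520 nm. GI50 from dose–response curves, three independent experiments.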

A549 = assay: Inhibition of human A549 cell growth by SRB assay; format: functional; outline: as §1
HCT-15 = assay: Inhibition of human HCT15 cell growth by SRB assay; format: functional; outline: as §1
SK-MEL-2 = assay: Inhibition of human SK-MEL-2 cell growth by SRB assay; format: functional, cell-based; outline: as §1
KB = assay: Inhibition of human KB cell growth by SRB assay; format: functional; outline: as §1
[3] = target: Voltage-dependent T-type calcium channel subunit alpha-1G (Homo sapiens) (UniProt O43497); assay: Inhibition of T type calcium channel subunit alpha-1G at 10 uM in HEK293 cells; format: cell-based
Outline: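 Whole-cell patch clamp on α1G T-type channel expressed in HEK293 cells, test compound at 10 µM. Currents evoked every 15 s by 50 ms depolarizing step from 100 to 30 mV (signs as printed). % inhibition = 100[(C−D)/C], C and D being peak current before and with drug. Three independent experiments.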

Sequence of Voltage-dependent N-type calcium channel subunit alpha-1B (Homo sapiens) (Q00975 whole entry, looked up): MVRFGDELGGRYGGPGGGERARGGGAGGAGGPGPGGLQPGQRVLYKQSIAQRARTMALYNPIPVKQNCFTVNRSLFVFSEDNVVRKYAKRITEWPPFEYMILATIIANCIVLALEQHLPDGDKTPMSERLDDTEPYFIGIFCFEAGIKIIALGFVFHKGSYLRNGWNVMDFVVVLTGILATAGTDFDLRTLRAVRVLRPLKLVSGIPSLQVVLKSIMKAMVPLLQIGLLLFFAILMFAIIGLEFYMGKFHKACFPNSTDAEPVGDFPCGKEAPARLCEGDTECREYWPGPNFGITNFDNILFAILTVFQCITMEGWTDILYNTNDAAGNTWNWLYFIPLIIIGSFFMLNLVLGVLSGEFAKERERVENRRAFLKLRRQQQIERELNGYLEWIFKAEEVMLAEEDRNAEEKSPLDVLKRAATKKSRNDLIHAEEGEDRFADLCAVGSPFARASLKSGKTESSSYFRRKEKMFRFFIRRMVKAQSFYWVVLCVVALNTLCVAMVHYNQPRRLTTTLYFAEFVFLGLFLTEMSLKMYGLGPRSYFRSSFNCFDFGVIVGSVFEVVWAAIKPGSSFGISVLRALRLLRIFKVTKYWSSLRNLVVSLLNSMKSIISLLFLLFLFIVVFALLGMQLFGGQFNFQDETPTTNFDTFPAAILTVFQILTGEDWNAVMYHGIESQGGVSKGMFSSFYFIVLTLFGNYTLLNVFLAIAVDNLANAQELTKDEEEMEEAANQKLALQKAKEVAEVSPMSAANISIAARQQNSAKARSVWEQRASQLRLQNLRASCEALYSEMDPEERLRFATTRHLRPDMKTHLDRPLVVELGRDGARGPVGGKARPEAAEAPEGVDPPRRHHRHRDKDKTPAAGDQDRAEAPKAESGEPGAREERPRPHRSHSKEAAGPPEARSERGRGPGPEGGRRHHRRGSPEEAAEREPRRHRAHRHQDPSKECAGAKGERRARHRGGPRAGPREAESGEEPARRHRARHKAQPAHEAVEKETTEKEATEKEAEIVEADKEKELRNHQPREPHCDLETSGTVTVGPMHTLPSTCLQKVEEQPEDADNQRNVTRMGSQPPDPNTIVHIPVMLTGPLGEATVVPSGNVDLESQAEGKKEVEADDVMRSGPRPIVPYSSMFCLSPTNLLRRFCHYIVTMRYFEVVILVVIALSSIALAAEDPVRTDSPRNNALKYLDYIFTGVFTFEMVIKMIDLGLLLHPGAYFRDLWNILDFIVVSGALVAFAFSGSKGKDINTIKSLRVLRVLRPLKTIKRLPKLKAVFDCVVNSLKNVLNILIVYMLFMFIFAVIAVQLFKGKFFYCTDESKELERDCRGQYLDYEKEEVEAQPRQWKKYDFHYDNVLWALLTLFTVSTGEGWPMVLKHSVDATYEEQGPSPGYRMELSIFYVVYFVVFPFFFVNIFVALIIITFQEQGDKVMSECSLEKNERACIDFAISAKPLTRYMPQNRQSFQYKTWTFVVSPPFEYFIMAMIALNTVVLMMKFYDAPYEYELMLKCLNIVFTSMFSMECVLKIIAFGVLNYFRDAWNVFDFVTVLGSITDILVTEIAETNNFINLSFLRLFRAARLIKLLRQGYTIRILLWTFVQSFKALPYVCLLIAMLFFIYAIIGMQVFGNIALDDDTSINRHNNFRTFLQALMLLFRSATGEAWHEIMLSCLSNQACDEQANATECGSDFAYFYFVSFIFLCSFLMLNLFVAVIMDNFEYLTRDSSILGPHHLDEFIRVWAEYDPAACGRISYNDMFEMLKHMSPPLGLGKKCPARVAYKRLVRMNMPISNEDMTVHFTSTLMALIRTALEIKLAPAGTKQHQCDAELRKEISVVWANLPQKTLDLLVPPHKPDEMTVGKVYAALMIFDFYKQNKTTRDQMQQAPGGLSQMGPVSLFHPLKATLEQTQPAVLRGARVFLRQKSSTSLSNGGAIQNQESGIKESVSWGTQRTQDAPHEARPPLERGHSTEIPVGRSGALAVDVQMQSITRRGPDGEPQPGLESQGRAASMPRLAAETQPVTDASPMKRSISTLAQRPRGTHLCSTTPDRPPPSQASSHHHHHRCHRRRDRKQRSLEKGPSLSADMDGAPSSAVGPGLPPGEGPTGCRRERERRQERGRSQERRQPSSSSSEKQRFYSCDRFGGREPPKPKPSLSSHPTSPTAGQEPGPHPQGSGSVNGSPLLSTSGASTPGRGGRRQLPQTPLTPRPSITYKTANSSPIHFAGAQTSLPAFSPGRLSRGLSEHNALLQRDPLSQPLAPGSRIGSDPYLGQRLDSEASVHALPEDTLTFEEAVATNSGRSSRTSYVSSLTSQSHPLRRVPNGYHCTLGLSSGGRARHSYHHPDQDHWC
Sequence of Voltage-dependent T-type calcium channel subunit alpha-1G (Homo sapiens) (O43497 whole entry): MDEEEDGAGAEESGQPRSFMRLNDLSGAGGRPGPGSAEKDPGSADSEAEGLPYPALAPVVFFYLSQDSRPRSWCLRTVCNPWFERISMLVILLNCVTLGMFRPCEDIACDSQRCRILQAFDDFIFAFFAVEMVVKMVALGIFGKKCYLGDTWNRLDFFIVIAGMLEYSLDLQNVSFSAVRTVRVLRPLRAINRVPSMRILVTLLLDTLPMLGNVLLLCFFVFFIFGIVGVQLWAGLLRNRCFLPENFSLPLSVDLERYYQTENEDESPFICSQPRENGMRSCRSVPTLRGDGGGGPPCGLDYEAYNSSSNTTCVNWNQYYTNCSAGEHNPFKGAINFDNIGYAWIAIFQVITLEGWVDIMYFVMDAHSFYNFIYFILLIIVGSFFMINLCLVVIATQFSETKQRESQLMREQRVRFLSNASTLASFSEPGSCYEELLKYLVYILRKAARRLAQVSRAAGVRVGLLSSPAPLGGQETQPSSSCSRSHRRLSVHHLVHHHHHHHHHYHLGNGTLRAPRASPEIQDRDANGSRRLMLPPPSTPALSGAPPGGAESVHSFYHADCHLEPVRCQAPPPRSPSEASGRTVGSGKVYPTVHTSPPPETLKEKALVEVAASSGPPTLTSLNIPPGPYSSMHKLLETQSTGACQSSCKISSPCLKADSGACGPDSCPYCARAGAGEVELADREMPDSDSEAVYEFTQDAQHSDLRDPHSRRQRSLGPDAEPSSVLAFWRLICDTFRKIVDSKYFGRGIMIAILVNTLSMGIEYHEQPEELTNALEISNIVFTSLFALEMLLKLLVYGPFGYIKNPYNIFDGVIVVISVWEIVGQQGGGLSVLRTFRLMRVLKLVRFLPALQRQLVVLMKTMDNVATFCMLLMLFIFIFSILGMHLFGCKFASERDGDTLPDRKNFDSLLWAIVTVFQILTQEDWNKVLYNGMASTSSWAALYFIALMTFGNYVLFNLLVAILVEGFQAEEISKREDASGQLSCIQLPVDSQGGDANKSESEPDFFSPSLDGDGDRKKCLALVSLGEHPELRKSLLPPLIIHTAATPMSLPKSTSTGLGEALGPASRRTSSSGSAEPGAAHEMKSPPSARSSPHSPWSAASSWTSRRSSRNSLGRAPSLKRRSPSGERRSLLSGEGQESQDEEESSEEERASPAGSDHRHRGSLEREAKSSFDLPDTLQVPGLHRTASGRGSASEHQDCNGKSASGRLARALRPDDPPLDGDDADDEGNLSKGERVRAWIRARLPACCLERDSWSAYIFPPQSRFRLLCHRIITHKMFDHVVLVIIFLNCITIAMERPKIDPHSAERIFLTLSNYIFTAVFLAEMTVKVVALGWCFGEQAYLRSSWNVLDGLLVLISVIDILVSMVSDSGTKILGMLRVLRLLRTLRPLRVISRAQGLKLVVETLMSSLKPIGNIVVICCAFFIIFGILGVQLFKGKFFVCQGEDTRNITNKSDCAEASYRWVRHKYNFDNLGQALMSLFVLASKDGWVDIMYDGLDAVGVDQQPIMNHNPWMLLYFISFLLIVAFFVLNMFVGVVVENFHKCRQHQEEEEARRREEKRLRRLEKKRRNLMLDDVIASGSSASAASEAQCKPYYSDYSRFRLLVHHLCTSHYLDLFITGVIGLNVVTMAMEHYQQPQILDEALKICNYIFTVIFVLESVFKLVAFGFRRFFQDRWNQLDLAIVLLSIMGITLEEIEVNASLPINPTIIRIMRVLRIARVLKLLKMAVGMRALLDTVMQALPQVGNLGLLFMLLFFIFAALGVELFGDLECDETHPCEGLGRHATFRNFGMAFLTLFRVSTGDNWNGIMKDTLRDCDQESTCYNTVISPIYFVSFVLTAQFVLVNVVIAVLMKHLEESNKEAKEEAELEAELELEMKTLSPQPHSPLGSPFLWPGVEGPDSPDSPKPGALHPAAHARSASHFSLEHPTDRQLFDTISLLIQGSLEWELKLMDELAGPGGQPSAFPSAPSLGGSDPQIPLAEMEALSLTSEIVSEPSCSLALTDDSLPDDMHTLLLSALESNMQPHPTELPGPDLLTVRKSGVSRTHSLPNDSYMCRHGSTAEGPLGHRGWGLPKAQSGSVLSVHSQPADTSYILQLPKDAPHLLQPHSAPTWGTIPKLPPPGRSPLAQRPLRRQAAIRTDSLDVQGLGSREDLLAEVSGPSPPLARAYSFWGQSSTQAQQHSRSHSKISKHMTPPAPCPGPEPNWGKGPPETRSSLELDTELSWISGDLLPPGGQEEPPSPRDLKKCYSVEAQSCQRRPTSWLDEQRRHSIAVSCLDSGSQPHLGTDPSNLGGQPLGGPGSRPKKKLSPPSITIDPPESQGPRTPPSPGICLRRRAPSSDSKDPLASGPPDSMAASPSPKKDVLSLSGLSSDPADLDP

IC50 [1]	inhibition [2]	GI50 (SK-OV-3)	GI50 (A549)	GI50 (HCT-15)	GI50 (SK-MEL-2)	GI50 (KB)	inhibition [3]	Activity [2]	Compound	Activity (HEK293)
0.17 µM	14.1%	2.93 µM	3.06 µM	2.8 µM	2.7 µM	3.11 µM	–	–	Cc1ccc(S(=O)(=O)Nc2ccc(CNC(=O)CC3c4ccccc4N=C(N4CCCCC4)N3c3ccccc3)cc2)cc1 (centres undefined)	Not toxic
–	8.9%	39.3 µM	36.6 µM	33.9 µM	30.7 µM	37.1 µM	–	–	Nc1ccc(CNC(=O)CC2c3ccccc3N=C(N3CCCCC3)N2c2ccccc2)cc1 (centres undefined)	Not toxic
–	9.3%	77.8 µM	95.1 µM	74.2 µM	42.5 µM	108 µM	59.3%	–	CCN1C(N2CCCCC2)=Nc2ccccc2C1CC(=O)NCc1ccccc1 (centres undefined)	Not toxic
–	–	46.5 µM	66.1 µM	38.6 µM	31.4 µM	41.6 µM	62.7%	inactive	CCN1C(N(C)C)=Nc2ccccc2C1CC(=O)NCc1ccc(NS(=O)(=O)c2ccc(F)cc2)cc1 (centres undefined)	Not toxic
–	27.6%	> 200 µM	> 200 µM	> 200 µM	50.2 µM	> 200 µM	34.4%	–	CCN1C(N(C)C)=Nc2ccccc2C1CC(=O)NCc1ccccc1 (centres undefined)	Not toxic
0.96 µM	–	22.8 µM	23 µM	25.7 µM	3.52 µM	22.3 µM	91.3%	inactive	CCN1C(N2CCCCC2)=Nc2ccccc2C1CC(=O)NCc1ccc(NS(=O)(=O)c2ccc(C)cc2)cc1 (centres undefined)	Not toxic
–	8.9%	33.4 µM	39.2 µM	33.9 µM	24.2 µM	33.8 µM	81.3%	–	CCN1C(N(C)C)=Nc2ccccc2C1CC(=O)NCc1ccc(NS(=O)(=O)c2ccc(C)cc2)cc1 (centres undefined)	Not toxic
0.56 µM	–	3.24 µM	3.39 µM	3.64 µM	3.32 µM	3.77 µM	–	inactive	COC(=O)CC1c2ccccc2N=C(NCCCCCN)N1c1ccc(-c2ccccc2)cc1 (centres undefined)	Not toxic
